Experimental findings from ChEMBL document CHEMBL4819088, “Synthesis and in vivo screening of isosteviol derivatives as new cardioprotective agents” (2021) are described below.

For experiment [1], the species on record is Danio rerio. Description: Prevention of doxorubicin-induced Zebrafish mortality assessed as survival rate at 40 uM incubated for 48 hrs by inverted fluorescence microscopy (reference value: 52%). In kind it is functional.
The species entered for experiment [2] is Danio rerio. Nature of the experiment: Prevention of doxorubicin-induced Zebrafish mortality assessed as increase in survival rate incubated for 48 hrs by inverted fluorescence microscopy. As to conditions: dose 5-40 µM. Type of experiment: functional, organism-based. Summed up: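 Wild-type embryos, 24 hpf, 20 per well in 1 mL egg water, exposed to DOX (100 μM) with or without test compound (5, 15, 40 μM) for 48 h. Survival scored at 96 hpf by inverted fluorescence microscopy; no motion on touch, or loss of atrial and ventricular contractility, counted as dead. Mean ± S.D., n = 4.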

The test system of experiment [3] is Danio rerio. Nature of the experiment: Cardioprotective activity in (cmlc2:GFP) transgenic Zebrafish assessed as reduction in doxorubicin-induced cardiac edema measured after 48 hrs. Type of experiment: functional, organism-based.
For experiment [4], the species on record is Danio rerio. Nature of the experiment: Cardioprotective activity in (cmlc2:GFP) transgenic Zebrafish assessed as prevention of doxorubicin-induced heart shape change measured after 48 hrs. In kind it is functional, organism-based.
For experiment [5], the species on record is Danio rerio. Nature of the experiment: Cardioprotective activity in (cmlc2:GFP) transgenic Zebrafish assessed as reduction in doxorubicin-induced cardiac impairment measured after 48 hrs. In kind it is functional, organism-based. An outline of the steps: (§1)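 Tg(cmlc2:GFP) embryos, 24 hpf, 20 per well, exposed to DOX (80 μM) with or without test compound at its optimum concentration for 48 h. At 72 hpf, heart rate, fractional shortening, stroke volume and cardiac output were derived from fluorescence imaging of atrium and ventricle. Mean ± S.D., n = 4.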

The species named for experiment [6] is Danio rerio. Description: Cardioprotective activity against doxorubicin-induced (cmlc2:GFP) transgenic Zebrafish assessed as protection of heart measured after 48 hrs. Type of experiment: functional, organism-based. As to conditions: dose 20-60 µM. An outline of the steps: as §1
Experiment [7] is filed under the species Danio rerio. Description: Cardioprotective activity against doxorubicin-induced (cmlc2:GFP) transgenic Zebrafish assessed as protection of heart function loss measured after 48 hrs. In kind it is functional, organism-based. The following applies: dose 20-60 µM. Summed up:
as §1

The species entered for experiment [8] is Danio rerio. Nature of the experiment: Cardioprotective activity against Zebrafish assessed as reduction in doxorubicin-induced increase in Cardiac troponin T mRNA level by qRT-PCR analysis. As to conditions: dose 20-40 µM. In kind it is functional, organism-based. Summed up:
(§2)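 Zebrafish embryos, either controls or exposed to doxorubicin with or without test compound. ANP and cTnT mRNA levels measured relative to control. Mean ± S.D., n = 4.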
A general note: Real-time PCR tracks product formation cycle by cycle.

The species named for experiment [9] is Danio rerio. Nature of the experiment: Cardioprotective activity against Zebrafish assessed as reduction in doxorubicin-induced increase in natriuretic peptide mRNA level by qRT-PCR analysis. As to conditions: dose 20-40 µM. Type of experiment: functional, organism-based. Summed up:
as §2

Experiment [10] concerns H9c2. Description: Cardioprotective activity against doxorubicin-induced rat H9c2 cells assessed as protection of cell damage measured after 48 hrs by CCK8 assay. Type of experiment: functional, cell-based. The following applies: dose 0.5-12.5 µM. An outline of the steps:
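H9c2 cells grown in DMEM with 10% FBS and penicillin/streptomycin at 37 °C, 5% CO2, used at 70% confluence. Exposed to DOX (10 μM) with or without test compound (0.5–12.5 μM) for 48 h. CCK-8 (0.5 mg/mL) then added for 4 h to read viability.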

In experiment [11] the test system is H9c2. Nature of the experiment: Cardioprotective activity against rat H9c2 cells assessed as inhibition of doxorubicin-induced ROS production preincubated for 48 hrs followed by loading with DCFDA dye for 40 mins by DCF-DA probe based fluorescence assay. Type of experiment: functional, cell-based. As to conditions: dose 1-10 µM. An outline of the steps:
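H9c2 cells exposed for 48 h with or without test compound, then loaded with DCFH-DA (5 μM final, in DMEM) for 40 min at 37 °C. Cells washed three times with PBS; DCF fluorescence read by confocal microscopy as the ROS level. Mean ± S.D., n = 3.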

Experiment [12] relates to H9c2. Nature of the experiment: Cardioprotective activity against rat H9c2 cells assessed as inhibition of doxorubicin-induced mitochondrial membrane potential loss incubated for 48 hrs by JC1 staining based confocal microscopy. The following applies: dose 1-10 µM.

As to `COc1ccc(C(=O)OC[C@@H]2C(=O)[C@@]3(C)CC[C@H]4[C@]5(C)CCC[C@@](C)(N)[C@H]5CC[C@@]24C3)c(OC)c1OC`, the Activity is 98% in the experiment listed under Danio rerio [1]; “Dose-Dependent Effect” in the experiment listed under Danio rerio [2]; “Dose-Dependent Effect” with Danio rerio [3]; “Dose-Dependent Effect” in the experiment filed under Danio rerio [4]; “Dose-Dependent Effect” in the experiment listed under Danio rerio [5]; “Dose-Dependent Effect” in the experiment filed under Danio rerio [6]. The Activity result in the experiment listed under Danio rerio [7], in the experiment listed under Danio rerio [8], in the experiment listed under Danio rerio [9], with H9c2 [10], with H9c2 [11] and in the experiment on H9c2 [12] was “Dose-Dependent Effect” in each case.
